According to ChEMBL document CHEMBL3351764, “Design, synthesis and biological activity of flavonoid derivatives as selective agonists for neuromedin U 2 receptor” (Bioorg Med Chem, 2014):
Calls of active or inactive are those of the source. No cut-off for these calls is given here.

Columns and labels:
[1] = target: Neuromedin-U receptor 2 (Homo sapiens, UniProt Q9GZQ4); test: Agonist activity at human NMU2R transfected in HEK293 cells after 7 hrs by luciferase reporter gene assay; format: cell-based
Chain of Neuromedin-U receptor 2 (Q9GZQ4 whole entry): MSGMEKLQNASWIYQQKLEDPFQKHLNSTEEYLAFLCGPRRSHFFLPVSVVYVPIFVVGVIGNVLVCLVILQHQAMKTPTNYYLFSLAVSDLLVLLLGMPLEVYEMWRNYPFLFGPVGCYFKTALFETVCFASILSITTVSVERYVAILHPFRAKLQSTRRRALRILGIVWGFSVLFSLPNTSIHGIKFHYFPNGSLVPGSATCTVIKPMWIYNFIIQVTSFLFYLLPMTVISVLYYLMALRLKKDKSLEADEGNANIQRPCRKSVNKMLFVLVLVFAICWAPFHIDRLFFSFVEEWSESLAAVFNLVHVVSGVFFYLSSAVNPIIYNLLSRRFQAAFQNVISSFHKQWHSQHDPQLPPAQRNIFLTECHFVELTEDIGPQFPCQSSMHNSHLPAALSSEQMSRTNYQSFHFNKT
Outline: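 HEK-293 cells were stably co-transfected with a reporter gene construct and human NMU2R cDNA in pcDNA3.1(+), maintained under G418 selection at 37 °C in 5% CO2, then seeded and incubated overnight. Compounds were added at various concentrations for 7 h at 37 °C, followed by Bright-Glo luciferase read-out. Forskolin and NMU served as positive controls. EC50 was fitted by four-parameter logistic regression; means ± SEM of three independent experiments.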

[2] = target: Adrenocorticotropic hormone receptor (Homo sapiens) (UniProt Q01718); test: Agonist activity at human MC2 receptor at 100 uM to 5 mM
Chain of Adrenocorticotropic hormone receptor (Homo sapiens) (Q01718 whole entry): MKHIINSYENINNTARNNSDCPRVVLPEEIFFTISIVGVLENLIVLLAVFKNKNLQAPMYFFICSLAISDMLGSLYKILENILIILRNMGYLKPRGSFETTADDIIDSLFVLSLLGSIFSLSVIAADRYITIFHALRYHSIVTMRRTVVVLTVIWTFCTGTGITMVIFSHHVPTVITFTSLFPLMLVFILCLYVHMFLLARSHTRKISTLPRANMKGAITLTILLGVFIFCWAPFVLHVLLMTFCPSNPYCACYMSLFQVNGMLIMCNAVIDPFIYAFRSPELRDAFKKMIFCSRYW

[3] = target: Melanocortin receptor 3 (Homo sapiens) (UniProt P41968); test: Agonist activity at human MC3 receptor at 100 uM to 5 mM
Chain of Melanocortin receptor 3 (Homo sapiens) (P41968 whole entry): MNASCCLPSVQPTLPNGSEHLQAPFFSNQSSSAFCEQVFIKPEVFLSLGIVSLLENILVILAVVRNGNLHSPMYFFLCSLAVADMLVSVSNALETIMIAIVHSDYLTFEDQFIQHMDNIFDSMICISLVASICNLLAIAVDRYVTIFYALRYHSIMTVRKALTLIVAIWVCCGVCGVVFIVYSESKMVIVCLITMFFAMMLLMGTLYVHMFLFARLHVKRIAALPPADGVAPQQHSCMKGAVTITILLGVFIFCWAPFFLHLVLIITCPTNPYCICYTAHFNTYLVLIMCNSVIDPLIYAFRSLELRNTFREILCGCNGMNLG

[4] = target: Melanocortin receptor 3 (Mus musculus) (UniProt P33033); test: Agonist activity at mouse MC3 receptor at 100 uM to 5 mM
Chain of Melanocortin receptor 3 (Mus musculus) (P33033 whole entry): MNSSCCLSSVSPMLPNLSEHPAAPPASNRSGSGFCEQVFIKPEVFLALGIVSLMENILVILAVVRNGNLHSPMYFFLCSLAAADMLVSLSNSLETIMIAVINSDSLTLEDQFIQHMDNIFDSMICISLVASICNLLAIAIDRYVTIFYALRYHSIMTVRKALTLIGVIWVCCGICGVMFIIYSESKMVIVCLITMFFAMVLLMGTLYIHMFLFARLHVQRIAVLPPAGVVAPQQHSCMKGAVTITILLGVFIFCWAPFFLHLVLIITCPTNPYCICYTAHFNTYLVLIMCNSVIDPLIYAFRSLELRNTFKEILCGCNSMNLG

[5] = target: Melanocortin receptor 4 (Mus musculus) (UniProt P56450); test: Agonist activity at mouse MC4 receptor at 100 uM to 5 mM
Chain of Melanocortin receptor 4 (Mus musculus) (P56450 whole entry): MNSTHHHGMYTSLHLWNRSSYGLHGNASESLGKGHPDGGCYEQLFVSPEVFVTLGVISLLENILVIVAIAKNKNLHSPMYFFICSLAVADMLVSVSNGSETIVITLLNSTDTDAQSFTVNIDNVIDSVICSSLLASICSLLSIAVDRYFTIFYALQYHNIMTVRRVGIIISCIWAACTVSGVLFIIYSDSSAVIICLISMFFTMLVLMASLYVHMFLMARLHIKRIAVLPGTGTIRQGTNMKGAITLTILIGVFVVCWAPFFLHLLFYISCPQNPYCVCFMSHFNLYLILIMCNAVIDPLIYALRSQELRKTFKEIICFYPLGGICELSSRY

[6] = target: Melanocortin receptor 5 (Mus musculus) (UniProt P41149); test: Agonist activity at mouse MC5 receptor at 100 uM to 5 mM
Chain of Melanocortin receptor 5 (Mus musculus) (P41149 whole entry): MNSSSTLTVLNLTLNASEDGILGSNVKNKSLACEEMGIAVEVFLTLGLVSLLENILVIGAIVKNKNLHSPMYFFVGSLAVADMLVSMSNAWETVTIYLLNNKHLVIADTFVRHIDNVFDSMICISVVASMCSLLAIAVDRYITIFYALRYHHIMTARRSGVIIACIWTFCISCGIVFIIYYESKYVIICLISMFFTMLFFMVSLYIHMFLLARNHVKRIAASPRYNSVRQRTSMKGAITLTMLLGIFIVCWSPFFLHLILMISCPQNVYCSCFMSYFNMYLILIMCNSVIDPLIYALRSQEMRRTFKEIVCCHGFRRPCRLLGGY

[7] = target: T1, Neuromedin-U receptor 1 (Homo sapiens) (UniProt Q9HB89); test: Agonist activity at human NMU1 receptor at 100 uM to 5 mM
T1 sequence (whole entry): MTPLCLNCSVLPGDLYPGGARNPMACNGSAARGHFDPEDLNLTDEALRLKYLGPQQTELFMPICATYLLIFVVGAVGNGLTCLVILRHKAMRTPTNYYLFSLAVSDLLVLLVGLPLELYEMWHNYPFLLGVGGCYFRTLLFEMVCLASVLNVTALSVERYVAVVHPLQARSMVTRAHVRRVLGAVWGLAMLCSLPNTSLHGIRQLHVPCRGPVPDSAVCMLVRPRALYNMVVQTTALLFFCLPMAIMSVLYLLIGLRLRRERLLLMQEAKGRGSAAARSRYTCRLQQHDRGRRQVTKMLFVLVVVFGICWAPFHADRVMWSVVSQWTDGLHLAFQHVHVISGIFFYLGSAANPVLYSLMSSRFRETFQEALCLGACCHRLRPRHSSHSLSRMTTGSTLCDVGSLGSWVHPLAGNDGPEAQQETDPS

[8] = target: D(1A) dopamine receptor (Homo sapiens) (UniProt P21728); test: Agonist activity at human D1 receptor at 100 uM to 5 mM
Chain of D(1A) dopamine receptor (Homo sapiens) (P21728 whole entry): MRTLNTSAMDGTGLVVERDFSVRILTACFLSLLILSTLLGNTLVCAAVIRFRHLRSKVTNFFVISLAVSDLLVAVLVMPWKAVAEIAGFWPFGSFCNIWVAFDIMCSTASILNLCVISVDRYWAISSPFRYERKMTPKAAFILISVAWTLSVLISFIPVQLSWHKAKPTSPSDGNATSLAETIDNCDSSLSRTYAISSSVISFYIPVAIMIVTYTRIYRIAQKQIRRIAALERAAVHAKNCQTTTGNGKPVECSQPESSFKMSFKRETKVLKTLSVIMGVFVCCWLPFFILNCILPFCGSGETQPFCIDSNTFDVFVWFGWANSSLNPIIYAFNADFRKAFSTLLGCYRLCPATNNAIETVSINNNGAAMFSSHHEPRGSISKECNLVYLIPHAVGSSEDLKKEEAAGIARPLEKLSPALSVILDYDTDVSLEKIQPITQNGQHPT

[9] = target: D(1B) dopamine receptor (Homo sapiens) (UniProt P21918); test: Agonist activity at human D5 receptor at 100 uM to 5 mM
Chain of D(1B) dopamine receptor (Homo sapiens) (P21918 whole entry): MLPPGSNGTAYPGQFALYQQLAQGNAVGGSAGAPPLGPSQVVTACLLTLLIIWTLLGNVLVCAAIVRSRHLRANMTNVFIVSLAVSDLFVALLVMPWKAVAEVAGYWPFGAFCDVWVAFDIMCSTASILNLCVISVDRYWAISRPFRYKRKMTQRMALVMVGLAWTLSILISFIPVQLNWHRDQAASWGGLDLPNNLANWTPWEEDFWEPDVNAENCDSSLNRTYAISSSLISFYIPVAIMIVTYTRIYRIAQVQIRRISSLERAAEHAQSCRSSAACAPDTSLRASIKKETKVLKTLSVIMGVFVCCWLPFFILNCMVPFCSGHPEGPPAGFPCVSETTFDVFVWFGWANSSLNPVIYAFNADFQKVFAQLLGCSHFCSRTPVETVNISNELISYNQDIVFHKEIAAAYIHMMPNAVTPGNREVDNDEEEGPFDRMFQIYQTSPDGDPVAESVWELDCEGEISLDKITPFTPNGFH

[10] = target: T2, Adenosine receptor A1 (Homo sapiens) (UniProt P30542); test: Agonist activity at human A1 receptor at 100 uM to 5 mM
T2 sequence (whole entry): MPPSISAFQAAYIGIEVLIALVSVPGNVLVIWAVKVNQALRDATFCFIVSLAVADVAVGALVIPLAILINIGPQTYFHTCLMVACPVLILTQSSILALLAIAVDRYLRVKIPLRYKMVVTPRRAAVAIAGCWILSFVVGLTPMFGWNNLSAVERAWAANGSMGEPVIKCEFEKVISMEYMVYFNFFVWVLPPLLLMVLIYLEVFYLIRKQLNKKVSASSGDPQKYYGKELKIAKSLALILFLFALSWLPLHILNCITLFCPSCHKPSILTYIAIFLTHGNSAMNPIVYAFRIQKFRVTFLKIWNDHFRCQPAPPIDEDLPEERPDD

[11] = target: Adenosine receptor A2a (Homo sapiens) (UniProt P29274); test: Agonist activity at human A2a receptor at 100 uM to 5 mM
Chain of Adenosine receptor A2a (Homo sapiens) (P29274 whole entry): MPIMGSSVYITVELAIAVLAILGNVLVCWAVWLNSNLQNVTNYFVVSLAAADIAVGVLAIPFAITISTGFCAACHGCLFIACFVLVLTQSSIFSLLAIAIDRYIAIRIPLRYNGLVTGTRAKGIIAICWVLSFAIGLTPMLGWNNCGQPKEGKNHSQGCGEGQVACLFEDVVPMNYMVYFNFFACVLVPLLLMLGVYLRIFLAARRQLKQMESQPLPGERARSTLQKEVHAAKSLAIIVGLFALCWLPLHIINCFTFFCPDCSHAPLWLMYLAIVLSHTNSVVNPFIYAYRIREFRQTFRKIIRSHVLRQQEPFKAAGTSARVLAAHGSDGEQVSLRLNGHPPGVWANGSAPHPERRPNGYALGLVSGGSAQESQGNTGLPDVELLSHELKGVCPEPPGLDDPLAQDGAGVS

[12] = target: T3, Adenosine receptor A3 (Homo sapiens) (UniProt P0DMS8); test: Agonist activity at human A3 receptor at 100 uM to 5 mM
T3 sequence (whole entry): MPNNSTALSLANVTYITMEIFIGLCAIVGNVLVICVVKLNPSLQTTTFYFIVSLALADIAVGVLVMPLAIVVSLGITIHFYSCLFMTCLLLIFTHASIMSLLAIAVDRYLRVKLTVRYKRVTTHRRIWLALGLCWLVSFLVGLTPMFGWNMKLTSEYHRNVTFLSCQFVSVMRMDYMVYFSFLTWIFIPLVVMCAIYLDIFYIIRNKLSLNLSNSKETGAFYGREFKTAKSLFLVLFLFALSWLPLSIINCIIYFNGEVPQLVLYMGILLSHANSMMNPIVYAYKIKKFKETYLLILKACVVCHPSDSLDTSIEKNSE

[13] = target: T4, C5a anaphylatoxin chemotactic receptor 1 (Homo sapiens) (UniProt P21730); test: Agonist activity at human C5a receptor at 100 uM to 5 mM
T4 sequence (whole entry): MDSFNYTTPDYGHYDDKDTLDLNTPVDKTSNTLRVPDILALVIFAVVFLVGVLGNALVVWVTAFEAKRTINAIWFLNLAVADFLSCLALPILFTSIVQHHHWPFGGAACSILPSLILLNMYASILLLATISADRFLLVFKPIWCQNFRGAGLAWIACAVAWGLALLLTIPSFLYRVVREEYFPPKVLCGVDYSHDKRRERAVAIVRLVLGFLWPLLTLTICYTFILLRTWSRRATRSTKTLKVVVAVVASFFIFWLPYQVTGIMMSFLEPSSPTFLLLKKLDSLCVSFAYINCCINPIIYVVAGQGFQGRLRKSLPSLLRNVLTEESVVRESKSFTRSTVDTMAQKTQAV

[14] = target: T5, Neuropeptide Y receptor type 5 (Homo sapiens) (UniProt Q15761); test: Agonist activity at human NPY5 receptor at 100 uM to 5 mM
T5 sequence (whole entry): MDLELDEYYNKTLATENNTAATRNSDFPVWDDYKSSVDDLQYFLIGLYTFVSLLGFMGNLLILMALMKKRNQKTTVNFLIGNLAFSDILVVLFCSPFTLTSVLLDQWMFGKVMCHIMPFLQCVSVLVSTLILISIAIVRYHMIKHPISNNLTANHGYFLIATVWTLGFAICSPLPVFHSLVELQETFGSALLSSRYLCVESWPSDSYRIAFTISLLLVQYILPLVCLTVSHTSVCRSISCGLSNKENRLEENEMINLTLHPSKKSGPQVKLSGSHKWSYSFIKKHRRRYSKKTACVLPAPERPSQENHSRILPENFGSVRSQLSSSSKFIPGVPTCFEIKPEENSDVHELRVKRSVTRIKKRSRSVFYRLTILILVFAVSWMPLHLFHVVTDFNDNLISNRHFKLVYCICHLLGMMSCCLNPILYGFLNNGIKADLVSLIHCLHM

[15] = target: Glucagon receptor (Homo sapiens) (UniProt P47871); test: Agonist activity at human Glu receptor at 100 uM to 5 mM
Chain of Glucagon receptor (Homo sapiens) (P47871 whole entry): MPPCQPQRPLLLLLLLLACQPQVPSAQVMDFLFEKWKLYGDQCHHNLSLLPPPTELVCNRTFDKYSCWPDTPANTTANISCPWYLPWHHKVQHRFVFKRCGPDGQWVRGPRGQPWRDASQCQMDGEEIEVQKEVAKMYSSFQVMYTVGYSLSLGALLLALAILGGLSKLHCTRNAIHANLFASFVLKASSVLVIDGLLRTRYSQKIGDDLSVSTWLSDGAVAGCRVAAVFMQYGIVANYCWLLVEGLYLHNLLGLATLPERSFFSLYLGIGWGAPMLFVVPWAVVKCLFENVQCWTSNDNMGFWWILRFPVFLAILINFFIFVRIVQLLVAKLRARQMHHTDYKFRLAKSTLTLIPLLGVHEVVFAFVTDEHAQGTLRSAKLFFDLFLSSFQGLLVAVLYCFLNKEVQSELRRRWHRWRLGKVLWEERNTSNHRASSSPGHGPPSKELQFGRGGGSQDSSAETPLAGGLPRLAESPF

| SMILES | EC50 ([1]; hek293) | Activity [2] | Activity [3] | Activity [4] | Activity [5] | Activity [6] | Activity [7] | Activity [8] | Activity [9] | Activity [10] | Activity [11] | Activity [12] | Activity [13] | Activity [14] | Activity [15] | EC50 ([1]; read-out: EC50) |
| --- | --- | --- | --- | --- | --- | --- | --- | --- | --- | --- | --- | --- | --- | --- | --- | --- |
| O=c1cc(-c2ccccc2F)oc2ccccc12 | Not Active | inactive | inactive | inactive | inactive | inactive | inactive | inactive | inactive | inactive | inactive | inactive | inactive | inactive | inactive |  |
| COc1ccc(-c2oc3ccccc3c(=O)c2O)cc1O | Not Active | inactive | inactive | inactive | inactive | inactive | inactive | inactive | inactive | inactive | inactive | inactive | inactive | inactive | inactive |  |
| COc1ccc(F)c(-c2oc3ccccc3c(=O)c2O)c1 |  | inactive | inactive | inactive | inactive | inactive | inactive | inactive | inactive | inactive | inactive | inactive | inactive | inactive | inactive | 253 µM |
